The values that follow come from ChEMBL document CHEMBL4808161, “Structure-Activity Relationship Study of Amidobenzimidazole Analogues Leading to Potent and Systemically Administrable Stimulator of Interferon Gene (STING) Agonists” (J Med Chem, 2021).

T1 sequence (Q86WV6 whole entry, the tested form may be a part): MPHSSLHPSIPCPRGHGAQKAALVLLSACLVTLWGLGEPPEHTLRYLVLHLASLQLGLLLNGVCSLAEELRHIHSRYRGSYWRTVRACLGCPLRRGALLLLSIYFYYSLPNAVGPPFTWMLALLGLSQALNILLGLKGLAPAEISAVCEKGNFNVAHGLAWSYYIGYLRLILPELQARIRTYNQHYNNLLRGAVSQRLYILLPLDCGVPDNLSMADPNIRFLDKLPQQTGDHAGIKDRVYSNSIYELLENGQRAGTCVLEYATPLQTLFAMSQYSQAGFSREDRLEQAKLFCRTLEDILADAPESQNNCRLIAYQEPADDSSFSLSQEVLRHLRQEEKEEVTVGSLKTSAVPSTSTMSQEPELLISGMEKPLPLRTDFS

The first assay deals with T1, Stimulator of interferon genes protein (Homo sapiens, UniProt Q86WV6). The experiment in a line: Activation of human STING (139 to 379 residues) expressed in THP1-Blue ISG cells at 10 uM incubated for 24 hrs by quanti-blue SEAP reporter gene assay relative to control. It counts as cell-based. As to conditions: filed as activator. Summed up:
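THP1-Blue-ISG cells (1 × 10⁵/well) treated for 24 h; single-concentration screen at 10 μM. SEAP ISG reporter in 20 μL supernatant read with QUANTI-Blue at 650 nm. Activation given as fold over control, averaging at least two experiments.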
(In general: In a reporter assay the amount or activity of a reporter protein is the signal.)
`CCn1nc(C)cc1C(=O)/N=c1\[nH]c2cc(C3=NCCO3)cc(OC)c2n1C/C=C/Cn1/c(=N/C(=O)c2cc(C)nn2CC)[nH]c2cc(C(N)=O)cc(OCCCN3CCOCC3)c21`: the fold change (FC) is 18.3.

Turning to `CCn1nc(C)cc1/C=C/c1nc2cc(C(N)=O)cc(OC)c2n1C/C=C/Cn1c(/C=C/c2cc(C)nn2CC)nc2cc(C(N)=O)cc(OCCCN3CCOCC3)c21`, the fold change (FC) was found to be 0.98.

Turning to `CCn1nc(C)cc1C(=O)/N=c1\[nH]c2cc(C#N)cc(OC)c2n1C/C=C/Cn1/c(=N/C(=O)c2cc(C)nn2CC)[nH]c2cc(C#N)cc(OCCCN3CCOCC3)c21`, the fold change (FC) amounted to 7.9.

On to `CCn1nc(C)cc1C(=O)/N=c1\[nH]c2cc(C(N)=O)cc(OC)c2n1C/C=C/Cn1/c(=N/C(=O)c2cc(C)nn2CC)[nH]c2cc(C#N)cc(OCCCN3CCOCC3)c21`, for which the fold change (FC) came to 13.4.

With `CCn1nc(C)cc1C(=O)/N=c1\[nH]c2cc(C(N)=O)cc(OC)c2n1C/C=C/Cn1/c(=N/C(=O)c2cc(C)nn2CC)[nH]c2cc(-c3ncc[nH]3)cc(OCCCN3CCOCC3)c21`, the fold change (FC) amounted to 17.3.

For `CCn1nc(C)cc1C(=O)/N=c1\[nH]c2cc(C(N)=O)cc(OC)c2n1C/C=C/Cn1c(C(=O)CCC(=O)O)nc2cc(C(N)=O)cc(OCCCN3CCOCC3)c21`, the fold change (FC) was determined as 0.86.

As to `CCn1nc(C)cc1C(=O)/N=c1\[nH]c2cc(-c3ncn[nH]3)cc(OC)c2n1[C@H]1CC[C@H](n2/c(=N/C(=O)c3cc(C)nn3CC)[nH]c3cc(C(N)=O)cc(OCCCN4CCOCC4)c32)CC1`, the fold change (FC) was determined as 3.86.

Take `CCn1nc(C)cc1C(=O)/N=c1\[nH]c2cc(-c3ncn[nH]3)cc(OC)c2n1[C@H]1CC[C@@H](n2/c(=N/C(=O)c3cc(C)nn3CC)[nH]c3cc(C(N)=O)cc(OCCCN4CCOCC4)c32)CC1`: the fold change (FC) turned out to be 1.14.

Consider `CCn1nc(C)cc1C(=O)/N=c1\[nH]c2cc(C(N)=O)cc(OC)c2n1C/C=C/Cn1/c(=N/C(=O)c2cc(C)nn2CC)[nH]c2cc(-c3ncn[nH]3)cc(OCCCN3CCOCC3)c21`, for which the fold change (FC) is 17.

Turning to `CCn1nc(C)cc1C(=O)/N=c1\[nH]c2cc(-c3ncc[nH]3)cc(OC)c2n1C/C=C/Cn1/c(=N/C(=O)c2cc(C)nn2CC)[nH]c2cc(C(N)=O)cc(OCCCN3CCOCC3)c21`, the fold change (FC) came to 17.5.

For the compound `CCn1nc(C)cc1C(=O)/N=c1\[nH]c2cc(C(N)=O)cc(OC)c2n1C/C=C/Cn1c(C(=O)CCC(=O)OC)nc2cc(C(N)=O)cc(OCCCN3CCOCC3)c21`, the fold change (FC) came to 0.83.

With `COC(=O)CCC(=O)c1nc2cc(C(N)=O)cc(OC)c2n1C/C=C/Cn1c(C(=O)CCC(=O)OC)nc2cc(C(N)=O)cc(OCCCN3CCOCC3)c21`, the fold change (FC) was determined as 6.16.

Take `CCn1nc(C)cc1C(=O)/N=c1\[nH]c2cc(-c3cn(CCOCCOC)nn3)cc(OC)c2n1C/C=C/Cn1/c(=N/C(=O)c2cc(C)nn2CC)[nH]c2cc(C(N)=O)cc(OCCCN3CCOCC3)c21`: the fold change (FC) was found to be 17.2.

In a further assay the target is T2, Stimulator of interferon genes protein (Mus musculus) (UniProt Q3TBT3).
T2 sequence (whole entry): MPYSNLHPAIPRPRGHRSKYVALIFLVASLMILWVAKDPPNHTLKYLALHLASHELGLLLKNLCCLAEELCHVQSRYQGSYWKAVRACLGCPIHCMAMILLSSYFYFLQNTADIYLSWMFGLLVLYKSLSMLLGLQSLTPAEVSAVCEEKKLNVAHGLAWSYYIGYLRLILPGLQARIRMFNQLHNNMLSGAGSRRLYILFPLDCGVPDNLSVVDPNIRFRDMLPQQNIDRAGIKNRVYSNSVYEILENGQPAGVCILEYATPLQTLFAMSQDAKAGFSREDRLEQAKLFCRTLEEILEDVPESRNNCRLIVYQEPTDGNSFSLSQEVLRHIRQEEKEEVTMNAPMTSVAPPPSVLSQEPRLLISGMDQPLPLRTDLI
The experiment in a line: Activation of mouse STING expressed in RAW-Lucia ISG cells at 50 uM incubated for 24 hrs by quanti-blue SEAP reporter gene assay relative to control. Format: cell-based. To be noted: filed as activator.
As to `CCn1nc(C)cc1C(=O)/N=c1\[nH]c2cc(C#N)cc(OC)c2n1C/C=C/Cn1/c(=N/C(=O)c2cc(C)nn2CC)[nH]c2cc(C#N)cc(OCCCN3CCOCC3)c21`, the fold change (FC) worked out at 1.16.

For `CCn1nc(C)cc1C(=O)/N=c1\[nH]c2cc(C(N)=O)cc(OC)c2n1C/C=C/Cn1c(C(=O)CCC(=O)O)nc2cc(C(N)=O)cc(OCCCN3CCOCC3)c21`, the fold change (FC) was 0.93.

On to `CCn1nc(C)cc1C(=O)/N=c1\[nH]c2cc(-c3ncn[nH]3)cc(OC)c2n1[C@H]1CC[C@@H](n2/c(=N/C(=O)c3cc(C)nn3CC)[nH]c3cc(C(N)=O)cc(OCCCN4CCOCC4)c32)CC1`, for which the fold change (FC) worked out at 0.59.

With `CCn1nc(C)cc1C(=O)/N=c1\[nH]c2cc(C(N)=O)cc(OC)c2n1C/C=C/Cn1c(C(=O)CCC(=O)OC)nc2cc(C(N)=O)cc(OCCCN3CCOCC3)c21`, the fold change (FC) turned out to be 0.9.

In the next assay the target is T1, Stimulator of interferon genes protein. In words: Activation of human STING expressed in THP1-Dual cells incubated for 24 hrs by secreted luciferase reporter gene assay.
Conditions: not given
With `CCn1nc(C)cc1C(=O)/N=c1\[nH]c2cc(C3=NCCO3)cc(OC)c2n1C/C=C/Cn1/c(=N/C(=O)c2cc(C)nn2CC)[nH]c2cc(C(N)=O)cc(OCCCN3CCOCC3)c21`, the midpoint of the response, the EC50, lay at 1.54 µM.

`CCn1nc(C)cc1C(=O)/N=c1\[nH]c2cc(C#N)cc(OC)c2n1C/C=C/Cn1/c(=N/C(=O)c2cc(C)nn2CC)[nH]c2cc(C#N)cc(OCCCN3CCOCC3)c21` yielded an EC50 of over 50 µM.

`CCn1nc(C)cc1C(=O)/N=c1\[nH]c2cc(C(N)=O)cc(OC)c2n1C/C=C/Cn1/c(=N/C(=O)c2cc(C)nn2CC)[nH]c2cc(C#N)cc(OCCCN3CCOCC3)c21` gave an EC50 of 1.02 µM.

Consider `CCn1nc(C)cc1C(=O)/N=c1\[nH]c2cc(C(N)=O)cc(OC)c2n1C/C=C/Cn1/c(=N/C(=O)c2cc(C)nn2CC)[nH]c2cc(-c3ncc[nH]3)cc(OCCCN3CCOCC3)c21`, for which the response was half-maximal at 0.79 µM (EC50).

`CCn1nc(C)cc1C(=O)/N=c1\[nH]c2cc(-c3ncn[nH]3)cc(OC)c2n1[C@H]1CC[C@H](n2/c(=N/C(=O)c3cc(C)nn3CC)[nH]c3cc(C(N)=O)cc(OCCCN4CCOCC4)c32)CC1` came in with an EC50 of over 50 µM.

`CCn1nc(C)cc1C(=O)/N=c1\[nH]c2cc(C(N)=O)cc(OC)c2n1C/C=C/Cn1/c(=N/C(=O)c2cc(C)nn2CC)[nH]c2cc(-c3ncn[nH]3)cc(OCCCN3CCOCC3)c21` gave an EC50 of 0.33 µM.

On to `CCn1nc(C)cc1C(=O)/N=c1\[nH]c2cc(-c3ncc[nH]3)cc(OC)c2n1C/C=C/Cn1/c(=N/C(=O)c2cc(C)nn2CC)[nH]c2cc(C(N)=O)cc(OCCCN3CCOCC3)c21`, for which the midpoint of the response, the EC50, lay at 3.28 µM.

`COC(=O)CCC(=O)c1nc2cc(C(N)=O)cc(OC)c2n1C/C=C/Cn1c(C(=O)CCC(=O)OC)nc2cc(C(N)=O)cc(OCCCN3CCOCC3)c21`: the EC50 was found to be 29.1 µM.

A further assay concerns the target T3, Stimulator of interferon genes protein (Mus musculus, UniProt Q3TBT3).
T3 sequence (Q3TBT3 whole entry): T2 sequence (whole entry)
In words: Activation of mouse STING expressed in RAW-Lucia ISG cells incubated for 24 hrs by secreted luciferase reporter gene assay.
Conditions: not given
With `CCn1nc(C)cc1C(=O)/N=c1\[nH]c2cc(C3=NCCO3)cc(OC)c2n1C/C=C/Cn1/c(=N/C(=O)c2cc(C)nn2CC)[nH]c2cc(C(N)=O)cc(OCCCN3CCOCC3)c21`, the EC50 was over 50 µM.

In turn, `CCn1nc(C)cc1C(=O)/N=c1\[nH]c2cc(C#N)cc(OC)c2n1C/C=C/Cn1/c(=N/C(=O)c2cc(C)nn2CC)[nH]c2cc(C#N)cc(OCCCN3CCOCC3)c21` came in with an EC50 of over 50 µM.

Regarding `CCn1nc(C)cc1C(=O)/N=c1\[nH]c2cc(C(N)=O)cc(OC)c2n1C/C=C/Cn1/c(=N/C(=O)c2cc(C)nn2CC)[nH]c2cc(C#N)cc(OCCCN3CCOCC3)c21`, the EC50 was over 50 µM.

Turning to `CCn1nc(C)cc1C(=O)/N=c1\[nH]c2cc(C(N)=O)cc(OC)c2n1C/C=C/Cn1/c(=N/C(=O)c2cc(C)nn2CC)[nH]c2cc(-c3ncc[nH]3)cc(OCCCN3CCOCC3)c21`, the EC50 was over 50 µM.

`CCn1nc(C)cc1C(=O)/N=c1\[nH]c2cc(-c3ncn[nH]3)cc(OC)c2n1[C@H]1CC[C@H](n2/c(=N/C(=O)c3cc(C)nn3CC)[nH]c3cc(C(N)=O)cc(OCCCN4CCOCC4)c32)CC1` had an EC50 of over 50 µM.

Regarding `CCn1nc(C)cc1C(=O)/N=c1\[nH]c2cc(C(N)=O)cc(OC)c2n1C/C=C/Cn1/c(=N/C(=O)c2cc(C)nn2CC)[nH]c2cc(-c3ncn[nH]3)cc(OCCCN3CCOCC3)c21`, the EC50 is over 50 µM.

For the compound `CCn1nc(C)cc1C(=O)/N=c1\[nH]c2cc(-c3ncc[nH]3)cc(OC)c2n1C/C=C/Cn1/c(=N/C(=O)c2cc(C)nn2CC)[nH]c2cc(C(N)=O)cc(OCCCN3CCOCC3)c21`, the EC50 was over 50 µM.

As to `COC(=O)CCC(=O)c1nc2cc(C(N)=O)cc(OC)c2n1C/C=C/Cn1c(C(=O)CCC(=O)OC)nc2cc(C(N)=O)cc(OCCCN3CCOCC3)c21`, the EC50 was over 50 µM.

The target in another assay is T2, Stimulator of interferon genes protein (Mus musculus). In words: Activation of mouse STING expressed in RAW-Lucia ISG cells at 50 uM incubated for 24 hrs by QUANTI-Luc luciferase reporter gene assay relative to control. As to conditions: filed as activator.
As to `CCn1nc(C)cc1C(=O)/N=c1\[nH]c2cc(C3=NCCO3)cc(OC)c2n1C/C=C/Cn1/c(=N/C(=O)c2cc(C)nn2CC)[nH]c2cc(C(N)=O)cc(OCCCN3CCOCC3)c21`, the fold change (FC) came out at 0.99.

Take `CCn1nc(C)cc1/C=C/c1nc2cc(C(N)=O)cc(OC)c2n1C/C=C/Cn1c(/C=C/c2cc(C)nn2CC)nc2cc(C(N)=O)cc(OCCCN3CCOCC3)c21`: the fold change (FC) was determined as 0.96.

`CCn1nc(C)cc1C(=O)/N=c1\[nH]c2cc(C(N)=O)cc(OC)c2n1C/C=C/Cn1/c(=N/C(=O)c2cc(C)nn2CC)[nH]c2cc(C#N)cc(OCCCN3CCOCC3)c21`: the fold change (FC) worked out at 1.07.

With `CCn1nc(C)cc1C(=O)/N=c1\[nH]c2cc(C(N)=O)cc(OC)c2n1C/C=C/Cn1/c(=N/C(=O)c2cc(C)nn2CC)[nH]c2cc(-c3ncc[nH]3)cc(OCCCN3CCOCC3)c21`, the fold change (FC) was 1.18.

Consider `CCn1nc(C)cc1C(=O)/N=c1\[nH]c2cc(-c3ncn[nH]3)cc(OC)c2n1[C@H]1CC[C@H](n2/c(=N/C(=O)c3cc(C)nn3CC)[nH]c3cc(C(N)=O)cc(OCCCN4CCOCC4)c32)CC1`, for which the fold change (FC) is 0.48.

Take `CCn1nc(C)cc1C(=O)/N=c1\[nH]c2cc(C(N)=O)cc(OC)c2n1C/C=C/Cn1/c(=N/C(=O)c2cc(C)nn2CC)[nH]c2cc(-c3ncn[nH]3)cc(OCCCN3CCOCC3)c21`: the fold change (FC) is 2.17.

As to `CCn1nc(C)cc1C(=O)/N=c1\[nH]c2cc(-c3ncc[nH]3)cc(OC)c2n1C/C=C/Cn1/c(=N/C(=O)c2cc(C)nn2CC)[nH]c2cc(C(N)=O)cc(OCCCN3CCOCC3)c21`, the fold change (FC) was found to be 1.42.

As to `COC(=O)CCC(=O)c1nc2cc(C(N)=O)cc(OC)c2n1C/C=C/Cn1c(C(=O)CCC(=O)OC)nc2cc(C(N)=O)cc(OCCCN3CCOCC3)c21`, the fold change (FC) amounted to 1.01.

Turning to `CCn1nc(C)cc1C(=O)/N=c1\[nH]c2cc(-c3cn(CCOCCOC)nn3)cc(OC)c2n1C/C=C/Cn1/c(=N/C(=O)c2cc(C)nn2CC)[nH]c2cc(C(N)=O)cc(OCCCN3CCOCC3)c21`, the fold change (FC) was determined as 1.16.

As usually defined, the EC50 is the concentration needed to bring the measured effect to its halfway point. A lower EC50 goes with higher potency in that assay.
